Results published in ChEMBL document CHEMBL1123505, “Synthesis, structure, and antitumor activity of N-salicyloyl-N'-(2-furylthiocarbonyl)hydrazine and its copper(II) complex” (1986).
Several values for one entry are separate records, joined by “and”; a condition that tells them apart may be missing. Identical values can stand only once.

Key:
Mus musculus [1] = test: Antitumor activity expressed as mean life span of nonsurvivors in days (T/C) was tested against Dalton's lymphoma at the dosage of 10 mg/kg (ip); 30/23; assay type: functional, organism-based; design: dose 10 mg/kg
In short: (§1)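 Dalton's lymphoma: 2 × 10⁷ ascites cells were given ip to DbA mice, 18–20 g. A single ip dose in 0.89% saline followed on day two, with saline-injected controls. Mean life span was calculated excluding mice that survived 6 months or more. T/C% is the mean survival of treated mice, excluding tumour-free survivors, divided by the mean life span of untreated mice ×100.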

Mus musculus [2] = test: Antitumor activity against Dalton's lymphoma infected mice at the dosage of 10 mg/kg (ip) and expressed as no. of mice injected; T/C= 5/5; assay type: functional
Mus musculus [3] = test: Antitumor activity expressed as average body weight change was tested against fibrosarcoma at the dosage of 10 mg/kg (sc); assay type: functional
In short: (§2)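 Fibrosarcoma-bearing C₃H/He mice (4 × 10⁶ cells sc) received a single ip or sc dose in 0.89% saline on day three after transplant; controls received saline. The day of injection was taken as day zero. Mice were weighed on alternate days up to 4 weeks. Values are average % weight change from the day of treatment to day 21.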

Mus musculus [4] = test: Antitumor activity expressed as mean life span of nonsurvivors in days (T/C) was tested against Dalton's lymphoma at the dosage of 25 mg/kg (ip); 38/23; assay type: functional, organism-based; design: dose 25 mg/kg; in short: as §1
Mus musculus [5] = test: Antitumor activity expressed as %T/C was tested against fibrosarcoma at the dosage of 10 mg/Kg (sc); assay type: functional
In short: (§3)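 Fibrosarcoma: 4 × 10⁶ cells were given sc to C₃H/He mice, 25–30 g. A single ip or sc dose in 0.89% saline followed on day three, with saline-injected controls. Mean life span of nonsurvivors excludes mice surviving 6 months or more, which were counted as tumour-free. T/C% is treated mean survival, excluding tumour-free survivors, divided by untreated mean life span ×100.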

Mus musculus [6] = test: Antitumor activity expressed as mean life span of nonsurvivors in days (T/C) was tested against fibrosarcoma at the dosage of 5 mg/kg (ip); 34/26; assay type: functional, organism-based; design: dose 5 mg/kg; in short: as §3
Mus musculus [7] = test: Antitumor activity against Dalton's lymphoma infected mice at the dosage of 25 mg/kg (ip) and expressed as no. of mice injected; T/C= 5/5; assay type: functional
Mus musculus [8] = test: Antitumor activity expressed as the no. of mice surviving >6 months was tested against fibrosarcoma at the dosage of 50 mg/kg (ip); assay type: functional
In short: (§4)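 Fibrosarcoma was established by sc inoculation of 4 × 10⁶ cells in mice. On day 3 they received a single ip or sc injection of compound freshly suspended in 0.89% saline, with 5–10 mice per group. The count is of mice surviving 6 months or more after treatment, scored as tumor-free, with the percentage of the group also given.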

Mus musculus [9] = test: Antitumor activity against Dalton's lymphoma infected mice at the dosage of 2 mg/kg (ip) and expressed as no. of mice injected; T/C= 5/5; assay type: functional
Mus musculus [10] = test: Antitumor activity expressed as %T/C was tested against fibrosarcoma at the dosage of 5 mg/Kg (ip); assay type: functional; in short: as §3
Mus musculus [11] = test: Antitumor activity expressed as mean life span of nonsurvivors in days (T/C) was tested against fibrosarcoma at the dosage of 10 mg/kg (ip); 35/27; assay type: functional, organism-based; design: dose 10 mg/kg; in short: as §3
Mus musculus [12] = test: Antitumor activity against fibrosarcoma infected mice at the dosage of 25 mg/kg (sc) and expressed as no. of mice injected; T/C= 8/6; assay type: functional, organism-based; design: dose 25 mg/kg
Mus musculus [13] = test: Antitumor activity expressed as average body weight change was tested against fibrosarcoma at the dosage of 25 mg/kg (ip); assay type: functional, organism-based; design: dose 25 mg/kg; in short: as §2
Mus musculus [14] = test: Antitumor activity against fibrosarcoma infected mice at the dosage of 25 mg/kg (ip) and expressed as no. of mice injected; T/C= 7/7; assay type: functional, organism-based; design: dose 25 mg/kg
Mus musculus [15] = test: Antitumor activity expressed as average body weight change was tested against fibrosarcoma at the dosage of 5 mg/kg (ip); assay type: functional, organism-based; design: dose 5 mg/kg; in short: as §2
Mus musculus [16] = test: Antitumor activity against fibrosarcoma infected mice at the dosage of 10 mg/kg (sc) and expressed as no. of mice injected; T/C= 8/7; assay type: functional
Mus musculus [17] = test: Antitumor activity expressed as mean life span of nonsurvivors in days (T/C) was tested against fibrosarcoma at the dosage of 25 mg/kg (sc); 39/29; assay type: functional, organism-based; design: dose 25 mg/kg; in short: as §3
Mus musculus [18] = test: Antitumor activity expressed as mean life span of nonsurvivors in days (T/C) was tested against fibrosarcoma at the dosage of 5 mg/kg (sc); 30/27; assay type: functional, organism-based; design: dose 5 mg/kg; in short: as §3
Mus musculus [19] = test: Antitumor activity expressed as average body weight change was tested against fibrosarcoma at the dosage of 25 mg/kg (sc); assay type: functional; in short: as §2
Mus musculus [20] = test: Antitumor activity expressed as average body weight change was tested against fibrosarcoma at the dosage of 50 mg/kg (ip); assay type: functional, organism-based; design: dose 50 mg/kg; in short: as §2
Mus musculus [21] = test: Antitumor activity against fibrosarcoma infected mice at the dosage of 5 mg/kg (sc) and expressed as no. of mice injected; T/C= 6/6; assay type: functional, organism-based; design: dose 5 mg/kg
Mus musculus [22] = test: Antitumor activity expressed as mean life span of nonsurvivors in days (T/C) was tested against fibrosarcoma at the dosage of 50 mg/kg (ip); 37/28; assay type: functional, organism-based; design: dose 50 mg/kg; in short: as §3
Mus musculus [23] = test: Antitumor activity expressed as %T/C was tested against fibrosarcoma at the dosage of 25 mg/Kg (sc); assay type: functional; in short: as §3
Mus musculus [24] = test: Antitumor activity expressed as mean life span of nonsurvivors in days (T/C) was tested against fibrosarcoma at the dosage of 25 mg/kg (ip); 33/25; assay type: functional, organism-based; design: dose 25 mg/kg; in short: as §3
Mus musculus [25] = test: Antitumor activity expressed as the no. of mice surviving >6 months was tested against fibrosarcoma at the dosage of 5 mg/kg (ip); assay type: functional; in short: as §4
Mus musculus [26] = test: Antitumor activity expressed as average body weight change was tested against fibrosarcoma at the dosage of 5 mg/kg (sc); assay type: functional; in short: as §2
Mus musculus [27] = test: Antitumor activity expressed as mean life span of nonsurvivors in days (T/C) was tested against fibrosarcoma at the dosage of 10 mg/kg (sc); 41/28; assay type: functional, organism-based; design: dose 10 mg/kg; in short: as §3
Mus musculus [28] = test: Antitumor activity expressed as mean life span of nonsurvivors in days (T/C) was tested against Dalton's lymphoma at the dosage of 2 mg/kg (ip); 24/23; assay type: functional, organism-based; design: dose 2 mg/kg; in short: as §1
Mus musculus [29] = test: Antitumor activity expressed as %T/C was tested against fibrosarcoma at the dosage of 50 mg/Kg (ip); assay type: functional; in short: as §3
Mus musculus [30] = test: Antitumor activity expressed as %T/C was tested against fibrosarcoma at the dosage of 5 mg/Kg (sc); assay type: functional; in short: as §3
Mus musculus [31] = test: Antitumor activity expressed as average body weight change was tested against fibrosarcoma at the dosage of 10 mg/kg (ip); assay type: functional, organism-based; design: dose 10 mg/kg; in short: as §2
Mus musculus [32] = test: Antitumor activity against fibrosarcoma infected mice at the dosage of 50 mg/kg (ip) and expressed as no. of mice injected; T/C= 10/6; assay type: functional, organism-based; design: dose 50 mg/kg
Mus musculus [33] = test: Antitumor activity expressed as the no. of mice surviving >6 months was tested against fibrosarcoma at the dosage of 25 mg/kg (ip); assay type: functional; in short: as §4
Mus musculus [34] = test: Antitumor activity expressed as %T/C was tested against Dalton's lymphoma at the dosage of 2 mg/Kg (ip); assay type: functional; in short: as §1
Mus musculus [35] = test: Antitumor activity expressed as %T/C was tested against fibrosarcoma at the dosage of 10 mg/Kg (ip); assay type: functional; in short: as §3
Mus musculus [36] = test: Antitumor activity against fibrosarcoma infected mice at the dosage of 10 mg/kg (ip) and expressed as no. of mice injected; T/C= 8/8; assay type: functional, organism-based; design: dose 10 mg/kg
Mus musculus [37] = test: Antitumor activity against fibrosarcoma infected mice at the dosage of 5 mg/kg (ip) and expressed as no. of mice injected; T/C= 8/8; assay type: functional, organism-based; design: dose 5 mg/kg
Mus musculus [38] = test: Antitumor activity expressed as %T/C was tested against Dalton's lymphoma at the dosage of 10 mg/Kg (ip); assay type: functional; in short: as §1
Mus musculus [39] = test: Antitumor activity expressed as %T/C was tested against Dalton's lymphoma at the dosage of 25 mg/Kg (ip); assay type: functional; in short: as §1
Mus musculus [40] = test: Antitumor activity expressed as %T/C was tested against fibrosarcoma at the dosage of 25 mg/Kg (ip); assay type: functional; in short: as §3

Copper(II) Complex
T/C (Mus musculus [1]): 30 days
T/C (Mus musculus [2]): 5
Average body weight change (Mus musculus [3]): 5.86%
T/C (Mus musculus [4]): 38 days
T/C (Mus musculus [5]): 146%
T/C (Mus musculus [6]): 34 days
T/C (Mus musculus [7]): 5
No. of mice surviving >6 months (Mus musculus [8]): 4
T/C (Mus musculus [9]): 5
T/C (Mus musculus [10]): 131%
T/C (Mus musculus [11]): 35 days
T/C (Mus musculus [12]): 8
Average body weight change (Mus musculus [13]): 12%
T/C (Mus musculus [14]): 7
Average body weight change (Mus musculus [15]): 15.5%
T/C (Mus musculus [16]): 8
T/C (Mus musculus [17]): 39 days
T/C (Mus musculus [18]): 30 days
Average body weight change (Mus musculus [19]): 5.51%
Average body weight change (Mus musculus [20]): 8.51%
T/C (Mus musculus [21]): 6
T/C (Mus musculus [22]): 37 days
T/C (Mus musculus [23]): 135%
T/C (Mus musculus [24]): 33 days
No. of mice surviving >6 months (Mus musculus [25]): 2
Average body weight change (Mus musculus [26]): 19.4%
T/C (Mus musculus [27]): 41 days
T/C (Mus musculus [28]): 24 days
T/C (Mus musculus [29]): 132%
T/C (Mus musculus [30]): 111%
Average body weight change (Mus musculus [31]): 18.3%
T/C (Mus musculus [32]): 10
No. of mice surviving >6 months (Mus musculus [33]): 3 and 6
T/C (Mus musculus [34]): 104%
T/C (Mus musculus [35]): 130%
T/C (Mus musculus [36]): 8
T/C (Mus musculus [37]): 8
T/C (Mus musculus [38]): 130%
T/C (Mus musculus [39]): 165%
T/C (Mus musculus [40]): 132%
